Results published in ChEMBL document CHEMBL3739337, “Alkaloids with Different Carbon Units from Myrioneuron faberi” (J Nat Prod, 2015).
pEC50: −log10 of the molar value.

Assays:
[1] = Therapeutic index, ratio of CC50 for human Huh7.5 cells to EC50 for chimeric HCV FL-J6/JFH/JC1 infected in human Huh7.5 cells; type: cell-based, Huh-7; conditions: read-out: Ratio CC50/EC50
Hepatitis C virus = test: Antiviral activity against chimeric HCV FL-J6/JFH/JC1 infected in human Huh7.5 cells assessed as reduction of intracellular viral RNA level after 72 hrs by RT-PCR assay; type: functional, organism-based, Hepacivirus hominis; conditions: FL-J6/JFH/JC1, Huh-7, 72 h
How it was run: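 Huh7.5 cells in DMEM with 10% inactivated FBS at 37 °C, 5% CO2, seeded at 3 × 10^4 cells/cm2. After 24 h they were infected (about 45 IU per cell) and given compound or solvent control at the same time. At 72 h, intracellular HCV RNA was measured against GAPDH by one-step RT-PCR (2ΔΔCT). EC50 was derived by the Reed and Muench method.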

[2] = Cytotoxicity against human Huh7.5 cells; type: cell-based, Huh-7
How it was run: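 Huh7.5 human liver cells grown in DMEM with 10% inactivated fetal bovine serum and 1% penicillin–streptomycin at 37 °C, 5% CO2.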

SMILES: O=C1CC[C@@H]2CCC[C@H]3CN4CCC[C@H](C[C@H]5CCCN6C[C@@H]7CCC[C@H]8CCC(=O)N([C@H]87)[C@H]56)[C@H]4N1[C@H]23
- selectivity ratio [1]: > 9.5
- pEC50 (Hepatitis C virus): 4.98
- CC50 [2]: > 100 µM

SMILES: COC[C@@H]1CCCN2C[C@@H]3CCC[C@H]4CC(C=O)=CN([C@H]43)[C@@H]12
- selectivity ratio [1]: > 109
- pEC50 (Hepatitis C virus): 6.04
- CC50 [2]: > 100 µM

SMILES: CCC[C@H](NC(=O)[C@@H]1[C@H]2CCC[C@H]2CN1C(=O)[C@@H](NC(=O)[C@@H](NC(=O)c1cnccn1)C1CCCCC1)C(C)(C)C)C(=O)C(=O)NC1CC1 [TELAPREVIR]
- selectivity ratio [1]: 371
- pEC50 (Hepatitis C virus): 6.89
- CC50 [2]: 47.8 µM

SMILES: C1C[C@H]2CCCN3[C@H]2[C@@H](C1)CN1CCCC[C@@H]13
- selectivity ratio [1]: 13
- pEC50 (Hepatitis C virus): 5.13
- CC50 [2]: 95.9 µM

SMILES: O=C1CC[C@@H]2CCC[C@H]3CN4CCCC[C@H]4N1[C@H]23
- selectivity ratio [1]: > 3.3
- pEC50 (Hepatitis C virus): 4.51
- CC50 [2]: > 100 µM

SMILES: O=CC1=CN2[C@@H]3[C@@H](CCC[C@H]3CN3CCCC[C@@H]32)C1
- selectivity ratio [1]: > 30.6
- pEC50 (Hepatitis C virus): 5.49
- CC50 [2]: > 100 µM
